In ChEMBL document CHEMBL4339256, “Antibacterial Salinaphthoquinones from a Strain of the Bacterium Salinispora arenicola Recovered from the Marine Sediments of St. Peter and St. Paul Archipelago, Brazil” (2019):
Calls of active or inactive are those of the source. No cut-off for these calls is given here.

Columns and labels:
Staphylococcus aureus [1] = assay: Antimicrobial activity against methicillin-resistant Staphylococcus aureus ATCC 43300 assessed as inhibition of microbial growth incubated for 24 hrs by broth microdilution assay; type: functional
Outline: (§1)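 Strains pre-grown on Mueller Hinton agar 24 h at 35 ± 2 °C aerobically; colonies suspended in 0.85% NaCl, then diluted in Mueller Hinton broth to a final 5 × 10^5 CFU/mL. Broth microdilution per CLSI (2015) with 2-fold serial compound dilutions; rifampicin positive control. Incubated as above; MIC read as lowest concentration with no visible growth.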

Enterococcus faecalis [2] = assay: Antimicrobial activity against Enterococcus faecalis ATCC 29212 assessed as inhibition of microbial growth incubated for 24 hrs by broth microdilution assay; type: functional
Outline: (§2)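 Strains first grown on Mueller Hinton agar 24 h at 35 ± 2 °C, aerobic. Colonies were suspended in sterile 0.85% (w/v) NaCl and diluted into Mueller Hinton broth to a final 5 × 10^5 CFU/mL. Broth microdilution followed CLSI (2015), with 2-fold serial dilutions of compound and rifampicin as positive control. Plates were incubated under the same conditions. MIC was read as the lowest concentration with no visible growth.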

Staphylococcus aureus [3] = assay: Antimicrobial activity against Staphylococcus aureus ATCC 29213 assessed as inhibition of microbial growth incubated for 24 hrs by broth microdilution assay; type: functional; outline: as §2
Enterococcus faecalis [4] = assay: Antimicrobial activity against vancomycin-resistant Enterococcus faecalis ATCC 51212 assessed as inhibition of microbial growth incubated for 24 hrs by broth microdilution assay; type: functional; outline: as §1
Escherichia coli = assay: Antimicrobial activity against Escherichia coli ATCC 25922 assessed as inhibition of microbial growth incubated for 24 hrs by broth microdilution assay; type: functional, organism-based; outline: as §2

SMILES	MIC (Staphylococcus aureus [1])	MIC (Enterococcus faecalis [2])	MIC (Staphylococcus aureus [3])	MIC (Enterococcus faecalis [4])	MIC (Enterococcus faecalis [2]; ATCC 29212, 24 h) [µg/mL]	MIC (Escherichia coli)	MIC (Staphylococcus aureus [1]; ATCC 43300, 24 h) [µg/mL]	MIC (Staphylococcus aureus [3]; ATCC 29213, 24 h) [µg/mL]	MIC (Enterococcus faecalis [4]; ATCC 51212, 24 h) [µg/mL]
Cc1cc2c(c(C(=O)[C@@H](C)C3OC4[C@H](C)C(OC(=O)[C@H]4C)C3C)c1O)C(=O)C=C(N)C2=O (stereo partly specified)	inactive	inactive	inactive	inactive	–	–	–	–	–
Cc1cc(C)c(=O)oc1-c1c(O)c(C)cc2c1C(=O)C(N)=CC2=O	inactive	–	inactive	inactive	125	–	–	–	–
Cc1cc2c(c(O)c1O)C(=O)C=C(N)C2=O	inactive	–	inactive	inactive	16	inactive	–	–	–
CC(=O)CC1(C)Oc2c(C)cc3c(c2C1=O)C(=O)C=C(N)C3=O (stereo unspecified)	–	–	–	–	125	–	125	125	125
CO[C@H]1/C=C/O[C@@]2(C)Oc3c(C)c(O)c4c(O)c(c(/C=N/N5CCN(C)CC5)c(O)c4c3C2=O)NC(=O)/C(C)=C\C=C\[C@H](C)[C@H](O)[C@@H](C)[C@@H](O)[C@@H](C)[C@H](OC(C)=O)[C@@H]1C [RIFAMPIN]	–	–	–	–	≤ 0.03	–	≤ 0.03	≤ 0.03	≤ 0.03
Cc1cc(C)c(=O)oc1-c1c(O)c(C)cc2c1C(=O)C=C(N)C2=O	–	–	–	–	16	inactive	62	31	125
